# Source: paper PMC8108386 (Chemical Science, 2020)
# Like-named read-outs stand apart in the source and are kept apart here.
# Tests used:
# [1] = Singlet oxygen quantum yield by direct 1O2 phosphorescence, relative to [Ru; type: physicochemical; conditions: MeCN
# [2] = system: A375, B16F10 and SKMEL28 melanoma cell lines; test: Dark and light cytotoxicity stated for all three melanoma cell lines; type: cell-based; conditions: read-out: dark EC50 values, toward all three melanoma cell lines
# Summary of the method: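 Log-phase A375, B16F10 and SKMEL28 melanoma cells were seeded and dosed with test compound (1 nM to 300 μM) in the dark. They were incubated 48 h, and viability was read by resazurin assay. EC50 is the concentration that reduces relative viability by 50%, taken from dose–response curves and reported as Log(EC50 ± SEM).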
# [3] = system: human melanoma SKMEL28 cells; test: Cytotoxicity and photocytotoxicity, resazurin, 384-well, UTA; type: cell-based; conditions: visible vs. 733 nm
# SKMEL28 cells = test: Photocytotoxicity at high fluence and irradiance, Modulight ML8500; type: cell-based, human
# Summary of the method: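 SKMEL28 photocytotoxicity was tested with a well-by-well illumination system that sets wavelength, fluence and irradiance separately for each well, allowing higher fluences and irradiances than whole-plate sources. Light-only control wells were included.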
# B16F10 tumor = type: in vivo, C57BL/6NCrl mice; conditions: for protection from tumor growth (tumor-free mice): challenged with live B16F10 cells
# Summary of the method: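 B16F10 cells were treated in vitro with test compound (1.40 μM) plus light. Cells collected 4 h and 12 h post-treatment were pooled and injected SC into the left flank of female and male C57BL/6NCrl mice, with PBS as control. After 7 days, untreated B16F10 cells were injected into the right flank. Tumor growth and tumor-free survival were followed, and hazard ratios derived.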
# female C57BL/6J mice = test: Maximum tolerated dose, dose escalation, intraperitoneal injection; type: in vivo, mouse
# Summary of the method: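 A dose-escalation safety study in mice used intraperitoneal injection at doses up to 100 mg kg−1. MTD was assigned from the appearance of observable toxicity.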
# [4] = Observations on stability and behaviour in solution; type: physicochemical; conditions: 37 °C, extended periods of time, absence of a light trigger
Substance,ΦΔ (singlet oxygen quantum yield) ([1]; λex 455 nm (excitation maximum)),ΦΔ (singlet oxygen quantum yield) ([1]; λex 630 nm),ΦΔ (singlet oxygen quantum yield) ([1]; λex 753 nm),EC50 [2],difference between the visible and NIR EC50 values [3],"EC50 (SKMEL28 cells; 753 nm (200 J cm−2, 300 mW cm−2))",photocytotoxicity with 976 nm (SKMEL28 cells; 976 nm regardless of the fluence (data not shown)),"reduction of cell viability (SKMEL28 cells; all light treatments except 810 nm, down to 2.5 μM)",protection from tumor growth (tumor-free mice) (B16F10 tumor; female C57BL/6 mice vaccinated with 2-PDT treated B16F10 cells),"hazard ratios (B16F10 tumor; female and male mice, vaccinated vs. unvaccinated)",protection from tumor growth (tumor-free mice) (B16F10 tumor; male C57BL/6 mice vaccinated with 2-PDT treated B16F10 cells),maximum tolerated dose (MTD) (female C57BL/6J mice),stability to ligand dissociation [4]
[Ru(tpbn)(phen)(4-pic)]Cl2 [Compound 8],0.17,0.10,0.10,≥ 46.3 µM,,,,,,,,,
[Ru(tpbn)(dppn)(4-pic)]Cl2 [Compound 2],,0.93,0.86,≥ 46.3 µM,5 fold,2020 nM,ineffective,≥ 60%,80%,≤ 0.2,55%,50 mg/kg,completely stable
